Reference: paper PMC6434473 (Cell Transplantation, 2018)
Entries after “also recorded” stand apart in the source; their conditions may differ.

What was measured:
[1] = test system: CXCR4-dependent HIV-1 strains; conditions: cited from earlier work
[2] = test system: human CXCR4; experiment: SDF-1α-induced phosphorylation of Akt and Erk in CXCR4-transfected CHO cells; type: cell-based; conditions: SDF-1α 12.5 nM
How it was run: (§1)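 CHO cells were stably transfected with pcDNA3-hCXCR4 or pcDNA3-hCXCR7, selected in G418 (1.2 mg/mL) and single-cell cloned; the CXCR4 line was also FACS-sorted. After SDF-1α exposure, cells were lysed 30 min on ice (Tris/NaCl/EGTA/deoxycholate/Triton/SDS, pH 7.2, plus phosphatase/protease inhibitors). Blots: BCA-matched protein, 8% SDS-PAGE, nitrocellulose, primary antibodies overnight at 4°C, HRP secondary 1 h at room temperature, chemiluminescent detection.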

[3] = test system: CXCR7; experiment: SDF-1α-induced phosphorylation of Akt and Erk in CXCR7-transfected CHO cells; type: cell-based, human; conditions: Western blotting; for effect on SDF-1α-induced Akt phosphorylation: peptides with SDF-1α
How it was run: as §1

[4] = test system: wild-type CHO cells; experiment: SDF-1α-induced phosphorylation of Akt in wild-type CHO cells; type: cell-based, Chinese hamster; conditions: SDF-1α 12.5 nM, Western blotting
How it was run: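 Untransfected CHO cells were treated with SDF-1α (12.5 nM), then lysed 30 min on ice in pH 7.2 Tris/NaCl/EGTA/deoxycholate/Triton/SDS buffer with phosphatase/protease inhibitors. Lysates were cleared at 17,000 g, 15 min, 4°C. BCA-matched protein ran on 8% SDS-PAGE onto nitrocellulose, blocked with milk or BSA in TBST. Probing: primary overnight at 4°C, HRP secondary 1 h at room temperature, chemiluminescence.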

[5] = test system: CXCR7; conditions: cited from earlier work
[6] = test system: C3H/HeJ mice; experiment: Mobilization of hematopoietic progenitor cells to the blood; type: in vivo, mouse; conditions: subcutaneous, 1 h; for mobilization of BFU-E from the bone marrow to the blood / mobilization of CFU-GEMM from the bone marrow to the blood / mobilization of CFU-GM from the bone marrow to the blood: 7-day culture in MethoCult GF M3434; for mobilization of HPCs from the bone marrow to the peripheral blood: vs vehicle control (P < 0.01), monovalent peptide 37.5 and 150 mg/kg, bivalent peptide 57.5 and 230 mg/kg, mean of at least three independent experiments
How it was run: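 C3H/HeJ mice received vehicle or peptide subcutaneously. After 1 h, peripheral blood was drawn into heparin-treated tubes and red cells were lysed with ammonium chloride. Cells were grown in MethoCult GF M3434 for 7 days in humidified 5% CO2. CFU-GM, BFU-E and CFU-GEMM colonies were counted.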

[7] = test system: CXCR4; conditions: HEK293 cells that stably expressed CXCR4; cited from earlier work
[8] = test system: HSCs; conditions: clinical studies; cited from earlier work
[9] = SDF-1α 12.5 nM, 5, 15, 30, 45, 60 minutes

| Molecule | effect on SDF-1α-induced Akt phosphorylation [3] | mobilization of BFU-E from the bone marrow to the blood [6] | mobilization of CFU-GEMM from the bone marrow to the blood [6] | mobilization of CFU-GM from the bone marrow to the blood [6] | mobilization of HPCs from the bone marrow to the peripheral blood [6] | anti-HIV entry activity [1] | also measured |
| --- | --- | --- | --- | --- | --- | --- | --- |
| LGASWHRPDKCCLGYQKRPLPQVL LSSWYPTSQLCSKPGVIFLTKRGRQ VCADKSKDWVKKLMQQLPVTAR [vMIP-II] |  |  |  |  |  |  | inhibition of HIV-1 entry ([1]; vMIP-II binding to CXCR4 or CCR5): inhibitory effect on HIV-1 entry |
| SDF-1α: specific ligand of CXCR4 |  |  |  |  |  |  | induction of phosphorylation of Akt ([2]; Western blotting): induced the phosphorylation of Akt and Erk significantly; induction of phosphorylation of Erk ([2]; Western blotting): induced the phosphorylation of Akt and Erk significantly; induction of Akt phosphorylation [3, 9]: only Akt phosphorylation was observed consistently from 5 to 60 minutes; also recorded: only weak phosphorylation of Akt; induction of Erk phosphorylation [3, 9]: no phosphorylation changes were observed for Erk; induction of Akt phosphorylation [4]: no changes in Akt phosphorylation; affinity for CXCR7 compared with CXCR4 [5]: higher |
| LGASWHRPDKCCLGYQKRPLPK [HC4319] | little inhibitory effects; also recorded: little or no effect | strongly induced rapid mobilization | strongly induced rapid mobilization | strongly induced rapid mobilization | strong mobilization of HPCs |  | inhibitory effect on phosphorylation of Akt compared with DV1 ([2]; 30 μM, bivalent vs monovalent): more potent inhibitory effect; inhibitory effect on phosphorylation of Erk compared with DV1 ([2]; 30 μM, bivalent vs monovalent): more potent inhibitory effect; CXCR4 binding potency compared with the monomeric counterparts DV1 and DV3 [7]: much more potent |
| LGASWHRPDK [DV3] |  |  |  |  |  | anti-HIV entry activity |  |
| LGASWHRPDKCCLGYQKRPLP [DV1] | slight effect; also recorded: little or no effect | strongly induced rapid mobilization | strongly induced rapid mobilization | strongly induced rapid mobilization | strong mobilization of HPCs | anti-HIV entry activity | effect on SDF-1α-induced Akt phosphorylation ([3]; listed as DV-1): little inhibitory effects |
| c1cc(CN2CCCNCCNCCCNCC2)ccc1CN1CCCNCCNCCCNCC1 [AMD3100] |  |  |  |  |  |  | mobilization of HSCs to the peripheral blood [8]: rapid mobilization of HSCs to the peripheral blood |
